Reference: ChEMBL document CHEMBL4387722

Key:
[1] = Inhibition of refolded rhodanese (unknown origin) preincubated with Escherichia coli GroEL/GroES for 60 mins by measuring rhodanese enzyme activity followed by compound addition by Fe(SCN)3 dye based spectrometric analysis; set-up: species or system Homo sapiens
[2] = molecular target: T1, Malate dehydrogenase, mitochondrial (Sus scrofa, UniProt P00346); assay: Inhibition of refolded pig heart mitochondrial MDH preincubated with Escherichia coli GroEL/GroES for 45 mins using sodium mesoxalate as substrate followed by compound addition and measured after 20 to 30 mins by spectrometric analysis
T1 sequence (P00346 whole entry): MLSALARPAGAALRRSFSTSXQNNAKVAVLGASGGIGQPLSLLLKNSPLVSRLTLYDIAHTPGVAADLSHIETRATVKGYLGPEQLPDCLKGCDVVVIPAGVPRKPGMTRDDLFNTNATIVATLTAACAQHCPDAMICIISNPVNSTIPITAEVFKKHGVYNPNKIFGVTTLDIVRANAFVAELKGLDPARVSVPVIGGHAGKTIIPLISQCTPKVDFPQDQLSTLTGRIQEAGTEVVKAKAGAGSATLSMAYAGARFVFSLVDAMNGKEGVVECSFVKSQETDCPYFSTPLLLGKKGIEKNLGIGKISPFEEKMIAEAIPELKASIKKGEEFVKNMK

[3] = molecular target: T2, E. coli GroEL/ES (Escherichia coli, UniProt P0A6F5); assay: Inhibition of Escherichia coli GroEL expressed in Escherichia coli DH5alpha/Escherichia coli GroES expressed in Escherichia coli BL21 (DE3) assessed as reduction in GroEL/GroES-mediated denatured rhodanese refolding by measuring rhodanese enzyme activity after 45 mins by Fe(SCN)3 dye based spectrometric analysis
[4] = molecular target: T2, E. coli GroEL/ES; assay: Inhibition of Escherichia coli GroEL expressed in Escherichia coliDH5alpha/Escherichia coli GroES expressed in Escherichia coli BL21 (DE3) assessed as reduction in GroEL/GroES-mediated denatured pig heart mitochondrial MDH refolding by measuring MDH enzyme activity using sodium mesoxalate as substrate after 20 to 40 mins by spectrometric analysis
[5] = Cytotoxicity against human THLE3 cells assessed as reduction in cell viability after 48 hrs by Alamar blue assay; type: cell-based
How it was run: (§1)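 Alamar Blue viability read-out. Human liver (THLE-3) and kidney (HEK 293) cells incubated with compound for 48 h. Tested in dose-response to derive CC50.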

[6] = molecular target: T3, Tyrosine-protein phosphatase non-receptor type 1 (Homo sapiens, UniProt P18031); assay: Inhibition of human PTPN1 expressed in Escherichia coli Rosetta 2 (DE3) using pNPP as substrate after 45 mins by spectrophotometric method
T3 sequence (P18031 whole entry): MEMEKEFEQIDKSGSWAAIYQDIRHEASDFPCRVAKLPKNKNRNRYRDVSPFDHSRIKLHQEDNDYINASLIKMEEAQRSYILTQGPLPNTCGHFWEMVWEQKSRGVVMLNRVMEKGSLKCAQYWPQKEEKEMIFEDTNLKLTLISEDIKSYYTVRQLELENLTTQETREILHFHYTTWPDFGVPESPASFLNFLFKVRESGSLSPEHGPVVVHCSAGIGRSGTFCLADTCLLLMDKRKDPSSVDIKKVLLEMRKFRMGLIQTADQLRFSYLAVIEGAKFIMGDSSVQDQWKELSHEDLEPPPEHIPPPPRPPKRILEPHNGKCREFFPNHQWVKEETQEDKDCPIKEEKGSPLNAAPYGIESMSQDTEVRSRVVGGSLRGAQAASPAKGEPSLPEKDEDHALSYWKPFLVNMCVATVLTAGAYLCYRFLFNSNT

[7] = molecular target: T4, Tyrosine-protein phosphatase non-receptor type 5 (Homo sapiens, UniProt P54829); assay: Inhibition of human PTPN5 expressed in Escherichia coli Rosetta 2 (DE3) using pNPP as substrate after 45 mins by spectrophotometric method
T4 sequence (P54829 whole entry): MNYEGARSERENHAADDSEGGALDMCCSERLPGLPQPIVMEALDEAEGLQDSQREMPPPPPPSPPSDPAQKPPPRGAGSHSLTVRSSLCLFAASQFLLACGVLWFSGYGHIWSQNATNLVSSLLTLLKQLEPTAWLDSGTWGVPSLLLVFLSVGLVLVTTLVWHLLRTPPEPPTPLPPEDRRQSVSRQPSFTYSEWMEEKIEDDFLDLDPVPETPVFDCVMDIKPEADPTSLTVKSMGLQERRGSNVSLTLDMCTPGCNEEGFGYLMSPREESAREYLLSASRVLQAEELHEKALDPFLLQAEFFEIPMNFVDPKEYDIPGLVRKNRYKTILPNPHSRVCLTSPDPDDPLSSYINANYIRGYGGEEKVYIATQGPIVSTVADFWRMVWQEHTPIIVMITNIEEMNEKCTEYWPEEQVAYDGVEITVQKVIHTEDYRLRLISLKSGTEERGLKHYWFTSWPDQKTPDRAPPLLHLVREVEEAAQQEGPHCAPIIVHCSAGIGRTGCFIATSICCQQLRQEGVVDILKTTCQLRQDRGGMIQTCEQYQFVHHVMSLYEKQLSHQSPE

[8] = Cytotoxicity against human HEK293 cells assessed as reduction in cell viability after 48 hrs by Alamar blue assay; type: cell-based; how it was run: as §1
[9] = test system: Mycobacterium tuberculosis; assay: Antitubercular activity against Mycobacterium tuberculosis H37Rv after 5 days at 200 uM relative to control; type: functional; conditions: 120 h
How it was run: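 M. tuberculosis grown in liquid culture with compound at a fixed 200 μM for 5 days. Growth inhibition expressed as percent of control.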

[10] = test system: Mycobacterium tuberculosis; assay: Antitubercular activity against Mycobacterium tuberculosis H37Rv after 5 days; type: functional, organism-based; conditions: 120 h
[11] = molecular target: HSP60/HSP10 (Homo sapiens, UniProt P10809); assay: Inhibition of human HSP60 expressed in Escherichia coli Rosetta 2(DE3)/human HSP10 expressed in Escherichia coli Rosetta 2(DE3) pLysS cells assessed as reduction in HSP60/HSP10-mediated denatured pig heart mitochondrial MDH refolding by measuring MDH enzyme activity using sodium mesoxalate as substrate after 40 to 60 mins by spectrometric analysis
[12] = molecular target: T5, Phosphotyrosine protein phosphatase (Mycobacterium tuberculosis, UniProt A0A045ISB3); assay: Inhibition of Mycobacterium tuberculosis His-tagged PtpB expressed in Escherichia coli Rosetta 2 (DE3) using pNPP as substrate after 30 mins by spectrophotometric method
T5 sequence (A0A045ISB3 whole entry): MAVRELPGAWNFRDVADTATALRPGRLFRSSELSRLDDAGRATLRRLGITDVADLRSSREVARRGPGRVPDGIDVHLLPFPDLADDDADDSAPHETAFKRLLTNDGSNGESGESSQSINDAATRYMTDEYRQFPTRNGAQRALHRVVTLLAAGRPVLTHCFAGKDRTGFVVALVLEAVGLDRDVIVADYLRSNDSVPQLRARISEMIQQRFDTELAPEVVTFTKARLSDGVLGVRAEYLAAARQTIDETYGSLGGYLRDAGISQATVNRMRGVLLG

[13] = molecular target: T6, Tyrosine-protein phosphatase non-receptor type 2 (Homo sapiens, UniProt P17706); assay: Inhibition of human PTPN2 expressed in Escherichia coli Rosetta 2 (DE3) using pNPP as substrate after 45 mins by spectrophotometric method
T6 sequence (P17706 whole entry): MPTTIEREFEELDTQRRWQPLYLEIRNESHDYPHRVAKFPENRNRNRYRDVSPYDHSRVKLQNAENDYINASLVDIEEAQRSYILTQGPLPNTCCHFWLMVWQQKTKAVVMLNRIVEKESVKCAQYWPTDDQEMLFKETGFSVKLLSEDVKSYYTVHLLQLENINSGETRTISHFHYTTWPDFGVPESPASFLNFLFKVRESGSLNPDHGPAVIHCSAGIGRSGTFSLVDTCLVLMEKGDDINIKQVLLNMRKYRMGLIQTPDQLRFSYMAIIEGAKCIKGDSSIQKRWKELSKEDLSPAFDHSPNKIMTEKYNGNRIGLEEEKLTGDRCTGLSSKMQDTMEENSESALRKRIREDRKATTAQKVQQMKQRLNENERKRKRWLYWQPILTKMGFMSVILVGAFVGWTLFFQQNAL

HSP60/HSP10, sequence (P10809 whole entry): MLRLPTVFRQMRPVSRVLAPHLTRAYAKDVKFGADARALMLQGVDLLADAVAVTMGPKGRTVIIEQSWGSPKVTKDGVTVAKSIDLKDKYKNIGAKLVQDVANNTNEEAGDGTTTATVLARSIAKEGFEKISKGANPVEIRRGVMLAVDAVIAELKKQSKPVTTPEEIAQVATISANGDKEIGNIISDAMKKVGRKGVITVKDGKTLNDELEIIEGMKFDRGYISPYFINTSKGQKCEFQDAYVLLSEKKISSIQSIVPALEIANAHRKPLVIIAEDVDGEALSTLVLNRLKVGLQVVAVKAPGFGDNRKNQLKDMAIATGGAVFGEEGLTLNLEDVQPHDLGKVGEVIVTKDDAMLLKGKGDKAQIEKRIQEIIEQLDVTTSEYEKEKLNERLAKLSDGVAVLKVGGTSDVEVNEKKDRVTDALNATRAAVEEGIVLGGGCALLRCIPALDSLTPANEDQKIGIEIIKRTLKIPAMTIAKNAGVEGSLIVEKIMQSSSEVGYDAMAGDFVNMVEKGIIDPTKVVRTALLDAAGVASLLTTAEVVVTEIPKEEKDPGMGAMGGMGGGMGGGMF
HSP60/HSP10, sequence (P61604 whole entry, further chain): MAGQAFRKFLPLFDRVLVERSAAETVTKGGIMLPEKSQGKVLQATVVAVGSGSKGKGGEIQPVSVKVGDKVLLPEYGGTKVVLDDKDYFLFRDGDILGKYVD
T2 sequence (P0A6F5 whole entry, looked up): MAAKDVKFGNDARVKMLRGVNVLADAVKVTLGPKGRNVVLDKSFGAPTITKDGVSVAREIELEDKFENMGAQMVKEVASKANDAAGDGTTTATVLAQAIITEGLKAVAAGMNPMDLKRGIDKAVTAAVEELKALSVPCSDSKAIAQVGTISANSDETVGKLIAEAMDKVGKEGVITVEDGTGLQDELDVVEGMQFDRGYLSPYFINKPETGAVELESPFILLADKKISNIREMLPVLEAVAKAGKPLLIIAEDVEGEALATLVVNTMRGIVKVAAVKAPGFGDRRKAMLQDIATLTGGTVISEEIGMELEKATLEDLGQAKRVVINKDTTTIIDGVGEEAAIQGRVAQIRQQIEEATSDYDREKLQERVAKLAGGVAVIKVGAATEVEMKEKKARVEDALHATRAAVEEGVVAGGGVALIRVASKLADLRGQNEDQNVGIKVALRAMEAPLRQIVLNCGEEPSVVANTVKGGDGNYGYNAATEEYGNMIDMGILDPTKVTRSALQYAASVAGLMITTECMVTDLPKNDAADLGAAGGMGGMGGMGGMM

Structure (SMILES)	IC50 [1]	IC50 [2]	IC50 [3]	IC50 [4]	CC50 at 48 h [5]	IC50 [6]	IC50 [7]	CC50 at 48 h [8]	inhibition at 200 µM [9]	EC50 [10]	IC50 [11]	IC50 [12]	IC50 [13]
O=S(=O)(Nc1ccc2oc(-c3ccccc3)nc2c1)c1cccs1	> 100 µM	> 63 µM	214 µM	> 100 µM	35 µM	> 100 µM	85 µM	97 µM	68%	> 200 µM	90 µM	81 µM	88 µM
O=S(=O)(Nc1ccc2oc(-c3ccccc3)nc2c1)c1ccccc1	> 100 µM	> 63 µM	190 µM	> 100 µM	33 µM	77 µM	42 µM	46 µM	76%	105 µM	> 100 µM	87 µM	64 µM
O=S(=O)(Nc1ccc(-c2nc3ccccc3o2)cc1)c1cccc(C(F)(F)F)c1	> 100 µM	> 63 µM	170 µM	53 µM	82 µM	44 µM	40 µM	> 100 µM	50%	> 200 µM	57 µM	49 µM	48 µM
O=S(=O)(Nc1ccc(-c2nc3ccccc3o2)cc1)c1ccc(F)c(C(F)(F)F)c1	> 100 µM	> 63 µM	112 µM	34 µM	72 µM	40 µM	43 µM	82 µM	77%	> 200 µM	28 µM	36 µM	36 µM
O=S(=O)(Nc1ccc(-c2nc3ccccc3o2)cc1)c1ccc(Cl)s1	> 100 µM	> 63 µM	156 µM	53 µM	85 µM	63 µM	64 µM	> 100 µM	70%	185 µM	31 µM	32 µM	72 µM
O=S(=O)(Nc1ccc(-c2nc3ccccc3o2)cc1)c1ccc(F)cc1	> 100 µM	> 63 µM	224 µM	93 µM	77 µM	68 µM	59 µM	> 100 µM	83%	144 µM	73 µM	64 µM	76 µM
Cc1ccccc1S(=O)(=O)Nc1ccc(-c2nc3ccccc3o2)cc1	> 100 µM	> 63 µM	111 µM	76 µM	86 µM	52 µM	32 µM	> 100 µM	58%	176 µM	85 µM	38 µM	50 µM
O=S(=O)(Nc1ccc(-c2nc3ccccc3o2)cc1)c1ccccc1O	> 100 µM	> 63 µM	126 µM	83 µM	81 µM	33 µM	36 µM	> 100 µM	0%		> 100 µM	31 µM	57 µM
O=S(=O)(Nc1ccc2oc(-c3ccccc3)nc2c1)c1ccccc1F	> 100 µM	> 63 µM	171 µM	> 100 µM	53 µM	59 µM	44 µM	72 µM	12%		> 100 µM	80 µM	69 µM
O=S(=O)(Nc1ccc(-c2nc3ccccc3o2)cc1)c1ccccc1Cl	> 100 µM	> 63 µM	171 µM	86 µM	> 100 µM	59 µM	51 µM	> 100 µM	11%		> 100 µM	47 µM	64 µM
O=S(=O)(Nc1ccc2oc(-c3ccccc3)nc2c1)c1ccc(Cl)c(C(F)(F)F)c1	> 100 µM	> 63 µM	132 µM	92 µM	47 µM	40 µM	28 µM	66 µM	0%		> 100 µM	40 µM	34 µM
O=S(=O)(Nc1ccc2oc(-c3ccccc3)nc2c1)c1ccccc1C(F)(F)F	> 100 µM	> 63 µM	162 µM	92 µM	59 µM	44 µM	37 µM	80 µM	45%		> 100 µM	58 µM	55 µM
O=S(=O)(Nc1ccc(-c2nc3ccccc3o2)cc1)c1ccc(Cl)c(Cl)c1	> 100 µM	> 63 µM	104 µM	43 µM	84 µM	29 µM	30 µM	> 100 µM	37%		25 µM	25 µM	33 µM
CS(=O)(=O)Nc1ccc(-c2nc3ccccc3o2)cc1	> 100 µM	> 63 µM	> 250 µM	> 100 µM	> 100 µM	> 100 µM	> 100 µM	> 100 µM	23%		> 100 µM	> 100 µM	> 100 µM
